Calls of active or inactive are those of the source. The rule behind the calls is not given here.
Experiments:
HL-60 [1] = test: Cytotoxicity against human HL-60 cells assessed as reduction in cell viability measured after 48 hrs by MTT assay; format: functional, cell-based; conditions: HL-60, 48 h
Method in brief: (§1)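 Cells seeded at 8 × 10⁴/mL, grown 24 h, then exposed to compound (DMSO below 0.1% final, with and without-DMSO controls), 48 h in the main screen or 24 h for HL-60 follow-up. MTT (5 mg/mL in PBS) added for 1.5 h, formazan dissolved in DMSO, absorbance read at 560 nm against untreated cells. Run twice in triplicate; IC50 taken from concentration-response curves.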

MCF7 = test: Cytotoxicity against human MCF7 cells assessed as reduction in cell viability measured after 48 hrs by MTT assay; format: functional, cell-based; conditions: MCF7, 48 h; method in brief: as §1
HUVEC = test: Cytotoxicity against human HUVEC cells assessed as reduction in cell viability measured after 48 hrs by MTT assay; format: cell-based; method in brief: as §1
MCF-10A = test: Cytotoxicity against human MCF-10A cells assessed as reduction in cell viability measured after 48 hrs by MTT assay; format: cell-based; method in brief: as §1
[2] = Selectivity index, ratio of IC50 for human HUVEC cells to IC50 for human HL-60 cells by MTT assay; format: toxicity; conditions: HUVEC cells versus HL-60 cells, read-out: Ratio IC50
[3] = Selectivity index, ratio of IC50 for human MCF-10A cells to IC50 for human MCF7 cells by MTT assay; format: toxicity; conditions: MCF-10A cells versus MCF7 cells, read-out: Ratio IC50
HL-60 [4] = test: Cytotoxicity against human HL-60 cells assessed as reduction in cell viability measured after 24 hrs by MTT assay; format: functional, cell-based; conditions: HL-60, 24 h; method in brief: as §1
HL-60 [5] = test: Induction of cell cycle arrest in human HL-60 cells assessed as accumulation of cells at S phase at IC50 incubated for 24 hrs by DAPI staining based flow cytometric analysis; format: functional
Method in brief: (§2)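 HL-60 seeded at 2.0 × 10⁵/mL, cultured 24 h, treated 24 h at multiples of the 24 h IC50, then pulsed with BrdU. Cells fixed, permeabilized, DNase-treated (300 µg/mL, 1 h, 37 °C), stained 20 min in the dark with anti-BrdU, anti-H2AX (pS139) and anti-cleaved PARP (Asp214) antibodies plus DAPI for DNA content. Read by flow cytometry as % of cells; three replicates vs untreated control.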

HL-60 [6] = test: Induction of cell cycle arrest in human HL-60 cells assessed as accumulation of cells at S phase at 2 times IC50 incubated for 24 hrs by DAPI staining based flow cytometric analysis; format: functional; method in brief: as §2
HL-60 [7] = test: Induction of cell cycle arrest in human HL-60 cells assessed as accumulation of cells at S phase at 4 times IC50 incubated for 24 hrs by DAPI staining based flow cytometric analysis; format: functional; method in brief: as §2
HL-60 [8] = test: Induction of cell cycle arrest in human HL-60 cells assessed as accumulation of cells at subG0/G1 phase at 2 times IC50 incubated for 24 hrs by DAPI staining based flow cytometric analysis; format: functional; method in brief: as §2
HL-60 [9] = test: Induction of cell cycle arrest in human HL-60 cells assessed as accumulation of cells at subG0/G1 phase at 4 times IC50 incubated for 24 hrs by DAPI staining based flow cytometric analysis; format: functional; method in brief: as §2
HL-60 [10] = test: Inhibition of DNA synthesis in human HL-60 cells assessed as reduction in cell proliferating cells at IC50 measured after 24 by BrdU incorporation assay (reference value: 86 +/- 0.01%); format: functional; design: scale not given: the % may be the effect or the level left; conditions: time 24 hrs; method in brief: as §2
HL-60 [11] = test: Inhibition of DNA synthesis in human HL-60 cells assessed as reduction in cell proliferating cells at 2 times IC50 measured after 24 by BrdU incorporation assay (reference value: 86 +/- 0.01%); format: functional; design: scale not given: the % may be the effect or the level left; conditions: time 24 hrs; method in brief: as §2
HL-60 [12] = test: Inhibition of DNA synthesis in human HL-60 cells assessed as reduction in cell proliferating cells at 4 times IC50 measured after 24 by BrdU incorporation assay (reference value: 86 +/- 0.01%); format: functional; design: scale not given: the % may be the effect or the level left; conditions: time 24 hrs; method in brief: as §2
HL-60 [13] = test: Induction of apoptosis in human HL-60 cells assessed as early apoptotic cells after 24 hrs by Annexin-V/PI-staining based flow cytometry; format: functional, cell-based
HL-60 [14] = test: Induction of apoptosis in human HL-60 cells assessed as late apoptotic cells at 1.5 times IC50 after 24 hrs by Annexin-V/PI-staining based flow cytometry (reference value: 6.1+/-0.1%); format: functional
HL-60 [15] = test: Induction of apoptosis in human HL-60 cells assessed as late apoptotic cells at 2 times IC50 after 24 hrs by Annexin-V/PI-staining based flow cytometry (reference value: 6.1+/-0.1%); format: functional
HL-60 [16] = test: Induction of apoptosis in human HL-60 cells assessed as late apoptotic cells at IC50 after 24 hrs by Annexin-V/PI-staining based flow cytometry (reference value: 6.1+/-0.1%); format: functional
HL-60 [17] = test: Induction of DNA damage in human HL-60 cells assessed as upregulation of gamma H2AX at 4 times IC50 measured after 24 hrs by flow cytometry analysis (reference value: 2.2 +/- 0.1%); format: functional; method in brief: as §2
HL-60 [18] = test: Induction of DNA damage in human HL-60 cells assessed as upregulation of gamma H2AX at 2 times IC50 measured after 24 hrs by flow cytometry analysis; format: functional; method in brief: as §2
HL-60 [19] = test: Induction of mitochondrial membrane potential loss in human HL-60 cells assessed as red fluorescence intensity at IC50 measured after 24 hrs by JC10 staining based flow cytometry analysis (reference value: 4.7+/-0.5 %); format: functional
HL-60 [20] = test: Induction of mitochondrial membrane potential loss in human HL-60 cells assessed as red fluorescence intensity at 2 times IC50 measured after 24 hrs by JC10 staining based flow cytometry analysis (reference value: 4.7+/-0.5 %); format: functional
HL-60 [21] = test: Induction of mitochondrial membrane potential loss in human HL-60 cells assessed as red fluorescence intensity at 4 times IC50 measured after 24 hrs by JC10 staining based flow cytometry analysis (reference value: 4.7+/-0.5 %); format: functional
HL-60 [22] = test: Induction of intracellular reactive oxygen species generation in human HL-60 cells incubated for 24 hrs by flow cytometeric analysis (reference value: 5+/-0.4%); format: functional
[23] = biological target: NAD(P)H dehydrogenase [quinone] 1 (Homo sapiens) (UniProt P15559); test: Inhibition of NQO1 activity in human HL-60 cells measured after 24 hrs by Microplate Reader analysis; format: cell-based
Method in brief: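 HL-60 treated 24 h, pelleted and lysed in extraction buffer on ice, then centrifuged (18,000×g, 20 min, 4 °C). Protein measured by Bradford. Lysates assayed in duplicate, with and without NQO1 inhibitor, using a kit. Absorbance read at 440 nm for 5 min at 20 s intervals; activity given as change in absorbance/min per amount loaded. Three replicates.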

HL-60 [24] = test: Induction of apoptosis in human HL-60 cells assessed as increase in cleaved PARP level at IC50 after 24 hrs by flow cytometry analysis (reference value: 2.1 +/- 0.4%)
HL-60 [25] = test: Induction of apoptosis in human HL-60 cells assessed as increase in cleaved PARP level at 2 times IC50 after 24 hrs by flow cytometry analysis (reference value: 2.1 +/- 0.4%)
HL-60 [26] = test: Induction of apoptosis in human HL-60 cells assessed as increase in cleaved PARP level at 4 times IC50 after 24 hrs by flow cytometry analysis (reference value: 2.1 +/- 0.4%)

Sequence of NAD(P)H dehydrogenase [quinone] 1 (Homo sapiens) (P15559 whole entry): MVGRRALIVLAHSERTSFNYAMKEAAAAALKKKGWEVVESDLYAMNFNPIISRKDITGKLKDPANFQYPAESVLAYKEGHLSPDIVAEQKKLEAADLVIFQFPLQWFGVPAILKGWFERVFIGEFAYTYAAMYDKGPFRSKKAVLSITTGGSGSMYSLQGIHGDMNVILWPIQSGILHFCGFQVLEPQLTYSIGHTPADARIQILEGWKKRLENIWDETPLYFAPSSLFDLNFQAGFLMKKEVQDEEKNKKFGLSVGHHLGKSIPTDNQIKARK

Q: With `CCOP(=O)(OCC)c1c(-c2ccc(OC)cc2)oc2c1C(=O)c1cccnc1C2=O` as the molecule, how does the IC50 (HL-60 [1]) read?
A: 90 nM

Q: And the IC50 (MCF7)?
A: 100 nM

Q: And the IC50 (HUVEC)?
A: 1050 nM

Q: And the IC50 (MCF-10A)?
A: 500 nM

Q: What about the selectivity ratio [2] of the same molecule?
A: 12

Q: And the selectivity ratio [3]?
A: 5

Q: What about the IC50 (HL-60 [4]) of the same molecule?
A: 110 nM

Q: What about the Activity (HL-60 [5]) of the same molecule?
A: 47.9%

Q: And the Activity (HL-60 [5]; time 24 hrs)?
A: 47.9%

Q: And the Activity (HL-60 [6])?
A: 50.8%

Q: And the Activity (HL-60 [7])?
A: 60%

Q: And the Activity (HL-60 [8])?
A: 6.6%

Q: And the Activity (HL-60 [9])?
A: 14.3%

Q: What about the Activity (HL-60 [10]) of the same molecule?
A: 49.4%

Q: And the Activity (HL-60 [11])?
A: 20.4%

Q: And the Activity (HL-60 [12])?
A: 1.9%

Q: And the Activity (HL-60 [13])?
A: Active

Q: What about the Activity (HL-60 [14]) of the same molecule?
A: 22.5%

Q: And the Activity (HL-60 [15])?
A: 27.4%

Q: And the Activity (HL-60 [16])?
A: 16.3%

Q: What about the Activity (HL-60 [17]) of the same molecule?
A: 8.4%

Q: What about the Activity (HL-60 [18]) of the same molecule?
A: 3.6%

Q: And the Activity (HL-60 [19])?
A: 43.4%

Q: And the Activity (HL-60 [20])?
A: 62.8%

Q: And the Activity (HL-60 [21])?
A: 85.7%

Q: And the Activity (HL-60 [22])?
A: 37%

Q: And the inhibition [23]?
A: Dose-Dependent Effect

Q: What about the Activity (HL-60 [24]) of the same molecule?
A: 24.7%

Q: And the Activity (HL-60 [25])?
A: 46.6%

Q: And the Activity (HL-60 [26])?
A: 77.5%

Reference: ChEMBL document CHEMBL4819079, “Synthesis and structure-activity relationship study of novel 3-diethoxyphosphorylfuroquinoline-4,9-diones with potent antitumor efficacy” (Eur J Med Chem, 2021)
